These results are taken from ChEMBL document CHEMBL1155655 (2000).

Values after ≈ are worked out from the molar mass of the structure shown. Active and inactive are the calls of the source. No cut-off for these calls is given here.

One series relates to Leishmania major. The experiment in a line: Antileishmanial activity against promastigotes of Leishmania major LV39 infected in C57BL/10ScSn mouse bone marrow-derived macrophages. It is filed as functional, organism-based. In short, it runs like this:
(§1)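 Promastigotes of L. donovani LV9, L. infantum D.SCH (isolated 1995 from an infant visceral leishmaniasis case), L. enriettii and L. major LV39, grown at 25 °C, 5% CO2, humidified, and passaged every 3-4 days. Stocks were kept by animal passage (not L. infantum) and cryopreserved in liquid nitrogen.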

A further series concerns Leishmania infantum. The experiment in a line: Antileishmanial activity against promastigotes of Leishmania infantum D.SCH infected in C57BL/10ScSn mouse bone marrow-derived macrophages. It is filed as functional, organism-based. In short, it runs like this: as §1
A further series has as its system Leishmania enriettii. The experiment in a line: Antileishmanial activity against promastigotes of Leishmania enriettii infected in C57BL/10ScSn mouse bone marrow-derived macrophages. Particulars: read-out: ED50. Format: functional.
The test system of series [1] is Leishmania donovani. Description: Antileishmanial activity against intracellular Leishmania donovani LV9 infected in C57BL/10ScSn mouse bone marrow-derived macrophages. To be noted: LV9, read-out: ED50. It is filed as functional.
The subject of series [2] is Leishmania donovani. The experiment in a line: Antileishmanial activity against extracellular Leishmania donovani LV9 infected in C57BL/10ScSn mouse bone marrow-derived macrophages. Format: functional. To be noted: LV9, read-out: ED50.
The nature of series [3]: Cytotoxicity against C57BL/10ScSn mouse bone marrow-derived macrophages. Format: cell-based, Macrophage.
A further series concerns KB. The experiment in a line: Cytotoxicity against human KB cells. It is filed as functional, cell-based.
The test system of a further series is SK-MEL-30. Description: Cytotoxicity against human SK-MEL-30 cells. It is filed as functional, cell-based.
In the next series the test system is A549. The experiment in a line: Cytotoxicity against human A549 cells. It is filed as functional, cell-based.
In a further series the test system is MCF7. Description: Cytotoxicity against human MCF7 cells. Format: functional, cell-based.
A short description of the next series: Toxicity in brine shrimp. Particulars: artemia, in vivo. It is filed as organism-based.

Consider `C=C[C@]1(C)CC[C@]2(C)[C@@H](C1)C(=O)[C@@H](O)[C@@H]1[C@]3(C)CCC[C@@]12OC3=O`, for which the result in the series with Leishmania major and in the series with Leishmania infantum was inactive. Also, the EC50 was over 50 µg/mL with Leishmania enriettii, 37.2 µg/mL (≈ 112 µM) with Leishmania donovani [1] and 10.3 µg/mL (≈ 31 µM) with Leishmania donovani [2]. This compound returned a CC50 in [3] of 19.5 µg/mL (≈ 58.7 µM).
As to `C/C=C\C(=O)O[C@@H]1[C@@H](O)[C@H]2O[C@@H]3C=C(C)CC[C@]3(C)[C@]1(C)[C@]21CO1` [8-DIHYDROTRICHOTHECINOL A], the EC50 came out at 0.1 µg/mL (≈ 0.299 µM) in the series with KB (kb), 0.11 µg/mL (≈ 0.329 µM) with SK-MEL-30 (sk-mel-30), 0.11 µg/mL (≈ 0.329 µM) in the series with A549 (a549) and 0.11 µg/mL (≈ 0.329 µM) with MCF7 (mcf7).
On to `CC(=O)OC[C@]12O[C@]34C=C(C)C(=O)C[C@]3(C)[C@@]1(C)[C@H](O)C[C@H]2O4` [13-ACETOXYLOUKACINOL A], for which the EC50 was found to be 13.6 µg/mL (≈ 42.2 µM) in the series on KB (Homo sapiens, KB); 18 µg/mL (≈ 55.8 µM) in the series with SK-MEL-30 (Homo sapiens, SK-MEL-30); 26.6 µg/mL (≈ 82.5 µM) in the series on A549 (Homo sapiens, A549); 15.9 µg/mL (≈ 49.3 µM) with MCF7 (Homo sapiens, MCF7).
For the compound `CC1=C[C@]23O[C@@H]4C[C@@H](O)[C@](C)([C@@]2(C)CC1=O)[C@]4(CO)O3` [LOUKACINOL A], the EC50 in the series on KB (Homo sapiens, KB) was 13.9 µg/mL (≈ 49.6 µM); in the series with SK-MEL-30 (Homo sapiens, SK-MEL-30), 16.4 µg/mL (≈ 58.5 µM); with A549 (Homo sapiens, A549), 21.4 µg/mL (≈ 76.3 µM); in the series on MCF7 (Homo sapiens, MCF7), 15.8 µg/mL (≈ 56.4 µM).
Regarding `CC1=C[C@]23O[C@@H]4CC[C@](C)([C@@]2(C)CC1=O)[C@]4(CO)O3` [LOUKACINOL B], the EC50 in the series on KB (Homo sapiens, KB) is 11.8 µg/mL (≈ 44.6 µM); in the series on SK-MEL-30 (Homo sapiens, SK-MEL-30), 13.6 µg/mL (≈ 51.5 µM); in the series on A549 (Homo sapiens, A549), 15.2 µg/mL (≈ 57.5 µM); in the series with MCF7 (Homo sapiens, MCF7), 13.3 µg/mL (≈ 50.3 µM).
As for `C/C=C\C(=O)O[C@@H]1[C@@H](O)[C@H]2O[C@@H]3C=C(C)C(=O)C[C@]3(C)[C@]1(C)[C@]21CO1` [TRICHOTHECINOL A], the EC50 came to 0.014 µg/mL (≈ 0.0402 µM) with KB (kb), 0.013 µg/mL (≈ 0.0373 µM) in the series on SK-MEL-30 (sk-mel-30), 0.021 µg/mL (≈ 0.0603 µM) with A549 (a549) and 0.014 µg/mL (≈ 0.0402 µM) with MCF7 (mcf7). Further, the LC50 in the series “Toxicity in brine shrimp” was found to be 0.52 µg/mL (≈ 1.49 µM).
For the compound `C/C=C\C(=O)O[C@@H]1C[C@H]2O[C@@H]3C=C(C)C(=O)C[C@]3(C)[C@]1(C)[C@]21CO1` [TRICHOTHECIN], the EC50 in the series on KB (kb) was found to be 35 µg/mL (≈ 105 µM); in the series on SK-MEL-30 (sk-mel-30) it was 14 µg/mL (≈ 42.1 µM); in the series with A549 (a549), 16 µg/mL (≈ 48.1 µM); in the series with MCF7 (mcf7), 19 µg/mL (≈ 57.2 µM). In the series “Toxicity in brine shrimp”, the median lethal concentration (LC50) was determined as 2.2 µg/mL (≈ 6.62 µM).
On to `CC1=C[C@H]2O[C@@H]3C[C@@H](O)[C@](C)([C@@]2(C)CC1=O)[C@]31CO1` [TRICHOTHECOLONE], for which the EC50 was 10.6 µg/mL (≈ 40.1 µM) with KB (kb), 8.6 µg/mL (≈ 32.5 µM) with SK-MEL-30 (sk-mel-30), 7.1 µg/mL (≈ 26.9 µM) in the series on A549 (a549) and 10.6 µg/mL (≈ 40.1 µM) in the series on MCF7 (mcf7).

One may read the CC50 as the concentration that lowers cell viability or growth by half. Low readings indicate harm at low concentration, high ones better tolerance by the cells. Broadly, the LC50 is the concentration that kills 50% of the test population. A lower LC50 goes with a more lethal substance.
